This is an account of results in ChEMBL document CHEMBL1159327, “(+)-7S-Hydroxyxestospongin A from the marine sponge Xestospongia sp. and absolute configuration of (+)-xestospongin D” (2002).

≈ marks a conversion by molar mass, not a printed value. Calls of active or inactive are those of the source.

For assay [1], the system named is Nakaseomyces glabratus. Kind of assay: Antimicrobial activity against Candida glabrata after 16 to 18 hrs by microbroth dilution assay. It is filed as functional. Put shortly: (§1)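 Broth microdilution susceptibility testing, adapted with minor changes from a published method, incubated at 37 °C for 16–18 h; read-out is the minimum inhibitory concentration. C. krusei and C. glabrata strains came from the University of Texas Medical Center. C. albicans UCD FR1 was raised in-house by repeated passage through Sabouraud medium containing inhibitory fluconazole concentrations.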
For orientation: Dilution methods test growth across graded concentrations, often in twofold steps.

Assay [2] has as its system Candida albicans. Kind of assay: Antimicrobial activity against fluconazole-resistant Candida albicans ATCC 14503 after 16 to 18 hrs by microbroth dilution assay. It is filed as functional. In short, it runs like this:
as §1

The subject of assay [3] is Pichia kudriavzevii. In words: Antimicrobial activity against Candida krusei after 16 to 18 hrs by microbroth dilution assay. It is filed as functional. In short, it runs like this: as §1
Assay [4] has as its system Candida albicans. In words: Antimicrobial activity against Candida albicans UCD FRI after 16 to 18 hrs by microbroth dilution assay. It is filed as functional. Put shortly: as §1
For a further assay, the species on record is Oryctolagus cuniculus. Kind of assay: Inhibition of IP3-sensitive Ca2+ channel activity in endoplasmic reticulum of rabbit cerebellum assessed as Ca2+ release. It counts as tissue-based.
For assay [5], the system named is Pichia kudriavzevii. In words: Antimicrobial activity against Candida krusei up to 300 ug/disk by disk diffusion method. It is filed as functional, organism-based. Put shortly: (§2)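 Disk diffusion antifungal test, up to 300 μg/disk, read as a zone of inhibition. C. glabrata and C. krusei were clinical strains from the University of Texas Medical Center. C. albicans UCD FR1 was raised in-house by repeated passage through Sabouraud medium containing inhibitory concentrations of fluconazole.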

Assay [6] has as its system Nakaseomyces glabratus. In words: Antimicrobial activity against Candida glabrata up to 300 ug/disk by disk diffusion method. It is filed as functional, organism-based. Put shortly: as §2
In general terms: Agar diffusion results depend on both activity and mobility in agar.

Assay [7] concerns Candida albicans. In words: Antimicrobial activity against Candida albicans UCD FRI up to 300 ug/disk by disk diffusion method. It is filed as functional, organism-based. In short, it runs like this:
as §2

In assay [8] the test system is Candida albicans. In words: Antimicrobial activity against fluconazole-resistant Candida albicans ATCC 14503 up to 300 ug/disk by disk diffusion method. It counts as functional, organism-based.

What is called MIC is the smallest concentration in the dilution series that meets the test's criterion for growth inhibition. Lower therefore signals a more susceptible organism. For `C1CCC[C@@H]2CCCN3CC[C@@H](CCCCCC[C@@H]4CCCN5CC[C@@H](CC1)O[C@@H]45)O[C@@H]23`, the MIC with Nakaseomyces glabratus [1], against Candida albicans [2], against Pichia kudriavzevii [3] and against Candida albicans [4] was 100 µg/mL (≈ 224 µM) each time.
Consider `C1CCC[C@H]2CCCN3CC[C@@H](CCCCCC[C@@H]4CCCN5CC[C@@H](CC1)O[C@@H]45)O[C@@H]23`, for which the MIC stood at 30 µg/mL (≈ 67.2 µM) with Nakaseomyces glabratus [1], 100 µg/mL (≈ 224 µM) in the assay with Candida albicans [2], 30 µg/mL (≈ 67.2 µM) in the assay with Pichia kudriavzevii [3] and 100 µg/mL (≈ 224 µM) in the assay on Candida albicans [4]. The ED50 in the assay listed under Oryctolagus cuniculus is 300 nM.
With `OC(Cn1cncn1)(Cn1cncn1)c1ccc(F)cc1F` [FLUCONAZOLE], the MIC stood at 100 µg/mL (≈ 327 µM) with Nakaseomyces glabratus [1], 1 µg/mL (≈ 3.27 µM) against Candida albicans [2], 100 µg/mL (≈ 327 µM) in the assay with Pichia kudriavzevii [3] and 100 µg/mL (≈ 327 µM) against Candida albicans [4].
With `O[C@]12CCCCCC[C@@H]3CCN4CCC[C@@H](CCCCCC[C@@H]5CCN(CCC1)[C@H]2O5)[C@@H]4O3`, the MIC with Nakaseomyces glabratus [1], in the assay with Candida albicans [2], with Pichia kudriavzevii [3] and against Candida albicans [4] was 100 µg/mL (≈ 216 µM) each time. In addition, in the assay listed under Oryctolagus cuniculus, the ED50 amounted to 800 nM.
Consider `C[C@@H]1[C@H](O)[C@@H](C)/C=C/C=C/C=C/C=C/C=C/C=C/C=C/[C@H](O[C@@H]2O[C@H](C)[C@@H](O)[C@H](N)[C@@H]2O)C[C@@H]2O[C@](O)(C[C@@H](O)C[C@@H](O)[C@H](O)CC[C@@H](O)C[C@@H](O)CC(=O)O[C@H]1C)C[C@H](O)[C@H]2C(=O)O` [AMPHOTERICIN B], for which the values for the MIC with Nakaseomyces glabratus [1], in the assay with Candida albicans [2] and against Candida albicans [4] were 1 µg/mL (≈ 1.08 µM), 0.3 µg/mL (≈ 0.325 µM) and 1 µg/mL (≈ 1.08 µM), respectively.
`O[C@H]1C[C@H]2CCCCCC[C@@H]3CCN4CCC[C@@H](CCCCCC[C@@H]5CCN(C1)[C@H]2O5)[C@@H]4O3`: the result in the assay on Pichia kudriavzevii [5], in the assay on Nakaseomyces glabratus [6], in the assay on Candida albicans [7] and in the assay on Candida albicans [8] was inactive. Also, the ED50 in the assay filed under Oryctolagus cuniculus turned out to be 6400 nM.
In the case of `O[C@]12CCCCCC[C@@H]3CCN4CCC[C@H](CCCCCC[C@@H]5CCN(CCC1)[C@H]2O5)[C@@H]4O3` [(+)-DEMETHYLXESTOSPONGIN B], the MIC against Nakaseomyces glabratus [1] came to 30 µg/mL (≈ 64.8 µM); against Candida albicans [2], 100 µg/mL (≈ 216 µM); with Pichia kudriavzevii [3], 30 µg/mL (≈ 64.8 µM); against Candida albicans [4], 30 µg/mL (≈ 64.8 µM).
